# Screening results as filed in PubChem.
# FLuc act counter – firefly luciferase counter-screen for stimulation assays | P08659 | ATPlite luciferase biochemical, luminescence, 10 min; 0 = ATP-free wells, 1 = DMSO control | activation factor at 10 µM | 200,000 tested, under 10 active;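 active = luciferase activation factor, scaled between plate controls, of at least 2 with compound at 10 µM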
# Target sequence (P08659 whole entry, looked up): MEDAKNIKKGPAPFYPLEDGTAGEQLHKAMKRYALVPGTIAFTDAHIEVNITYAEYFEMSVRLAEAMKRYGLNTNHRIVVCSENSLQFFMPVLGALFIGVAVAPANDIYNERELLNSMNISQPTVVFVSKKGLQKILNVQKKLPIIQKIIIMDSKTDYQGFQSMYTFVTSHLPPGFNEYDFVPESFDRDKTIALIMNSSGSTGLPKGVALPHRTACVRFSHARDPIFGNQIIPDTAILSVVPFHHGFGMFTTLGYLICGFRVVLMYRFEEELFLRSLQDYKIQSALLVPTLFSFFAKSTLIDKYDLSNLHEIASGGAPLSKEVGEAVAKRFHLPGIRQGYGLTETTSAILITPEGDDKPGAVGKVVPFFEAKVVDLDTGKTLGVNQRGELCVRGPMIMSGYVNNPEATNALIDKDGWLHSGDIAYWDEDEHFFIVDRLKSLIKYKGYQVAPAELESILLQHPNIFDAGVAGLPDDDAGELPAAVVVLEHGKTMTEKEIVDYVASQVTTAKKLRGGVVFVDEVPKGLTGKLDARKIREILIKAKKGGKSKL
#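 System: Luciferase/luciferin detection reagent, cell-free biochemical luciferase assay | Medium: PBS buffer for ATP | Dosing: Test compounds dosed from 2 mM stocks in 100% DMSO | Timing: 10 min at ambient temperature | Signal: Luminescence measurement of luciferase light output | Evaluation: Luciferase activation, seen as luminescence increase over controls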
# hiPSC survival – increases survival of single human iPS cells | hit rate 0.044% among 360,000 | hiPSC single-cell survival, ATPlite luminescence; 100% = ROCK inhibitor wells, 0% = DMSO | survival enhancement, % at 20 µM; in the data active = survival enhancement above about 18%;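 note: cells exposed to compounds for 16 hours before the ATP read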
# C8 TRAIL sens – sensitizes caspase-8 expressing cells to TRAIL; NB7+C8 cells + TRAIL, ATPlite viability luminescence; inhibition (viability loss, TRAIL sensitization), % at 10 µM; hit rate 1% among 360,000;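 active = compounds causing at least 50% loss of cell viability in the single-dose screen, relative to plate controls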
# PPC-1+TRAIL kill – compounds killing PPC-1 cancer cells with TRAIL present (potentiator screen, no TRAIL-free arm) | PPC-1 cells + TRAIL, ATPLite viability luminescence | cell killing (% activity), % at 4 µM or 5 µM | hit rate 0.41% among 220,000 | AID 1443;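 active = cell killing above 50% in the first pass at 4 µM, then a duplicate retest at 5 µM averaging 50% or more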;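 note: plate controls were cells with TRAIL plus DMSO for no effect and medium-only wells lacking cells for full effect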
# MIN6 prolif-1 – MIN6 beta-cell proliferation induction; MIN6 cells proliferation, ATPlite luminescence, 48 h; cells starved in 0.2% serum; 100% = growth in 10% serum; proliferation, % at 10 µM; hit rate 0.29% among 330,000;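 active = compounds whose signal lies at least 3.5 SD above the mean of all wells on their plate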;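 note: 0% = DMSO-treated cells in low-serum medium and 100% = 10% serum control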
# FLuc inh counter – Photinus pyralis luciferase inhibition counter-screen. P08659. AID 1006. inhibition, % at 10 µM. ATPLite firefly luciferase biochemical luminescence, 10 min. hit rate 1.5% among 200,000;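 active = inhibition above about 50% when tested at 10 µM, limit read from the data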
# MIN6 prolif-2 – confirmation of inducers of beta-cell replication in MIN6 cells. shares compounds with MIN6 prolif-1. MIN6 beta-cell proliferation, ATPlite luminescence, 48 h; cells kept in 0.2% serum; scaled between 0.2% and 10% serum. proliferation increase, % at 50 µM. 920 tested, under 10 active;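 active = proliferation increase above 40% at any of the four tested concentrations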
# Starred values were filed as active, the others as inactive; . = no result shown. Hits are enriched below; roughly 1.8% of the tested compounds scored in any of these assays.
SMILES,FLuc act counter,hiPSC survival,C8 TRAIL sens,PPC-1+TRAIL kill,MIN6 prolif-1,FLuc inh counter,MIN6 prolif-2
CCOC(=O)C1C(=O)CC(C)(O)C(C(=O)OCC)C1c1ccc(N(CC)CC)cc1 (centres undefined),1.1,7,-3,13,5.1*,-5,-1
O=C(c1ccc(S(=O)(=O)N2CCOCC2)cc1)N1CCc2ccccc21,.,1,4,.,1,.,.
O=C(Cc1ccc(F)cc1)NC1CCS(=O)(=O)C1 (centres undefined),.,0,6,.,-4,.,.
CCOc1cc(/C=N/n2cnnc2)ccc1OCC(=O)Nc1ccccc1OC,1.1,2,-6,5,8.0*,-6,2
CCOC(=O)c1c(C)c2c(=O)[nH]cnc2n1-c1ccccc1,.,0,13,.,9.8*,.,12
Nc1nc(N)nc(-c2cc(F)ccc2O)n1,.,-3,-1,.,14*,.,-1
c1cncc(-c2nc(N3CCOCC3)c3ccccc3n2)c1,1,-2,-1,31,4.8*,3,2
Cc1cccc(-c2c3c(=O)n(C)c(=O)n(C)c3c3cccnn23)c1,1.1,-1,-1,-7,9.0*,-6,-2
CCOC(=O)c1ccc(NC(=O)c2nc[nH]c2C(=O)NC)cc1,.,0,13,1,6,.,.
CCOC(=O)c1sc(NC(=S)NC(=O)c2ccco2)nc1C,0.7,0,28,-14,-2,33,.
N/N=C/C(=N\Nc1ccc(Cl)cc1)C(=O)c1ccncc1,.,0,14,18,9.8*,.,0
O=C(COC(=O)c1ccccc1OC(F)F)Nc1ccc2[nH]c(=O)[nH]c2c1,.,2,-27,.,2,.,.
COc1ccc(NC(C)=[N+](C)CCNS(=O)(=O)c2ccc(Cl)cc2)cc1,.,0,5,.,4,.,.
FC(F)Sc1nnc(-c2cccs2)n1-c1ccccc1,1.1,3,4,4,9.6*,-6,5
COc1cc2nc(N(CCCN(C)C)C(=O)c3ccc(S(=O)(=O)N(C)C4CCCCC4)cc3)sc2cc1OC,.,-1,0,.,-6,.,.
CCCc1cc(=O)[nH]c(SCC(=O)c2ccc3c(c2)OCCO3)n1,1,-1,1,-14,0.0*,-1,-6
Cn1cccc1C(=O)C(=O)Nc1cc(Cl)cc(Cl)c1,1,2,19,25,1,0,.
O=C(O)c1ccc(Cl)c(S(=O)(=O)NCC2CCCO2)c1 (centres undefined),1.1,2,-17,-22,7.3*,-6,1
Cc1ccc(S(=O)(=O)N(C)C)cc1NC(=S)N1CCCCC1CO (centres undefined),1.1,-1,-2,19,-3,-11,.
Cc1ccc(/C=N/c2sc(Cc3ccccc3)c(C)c2C(N)=O)o1,1.1,0,-3,19,0,-6,.
Cc1c(NS(=O)(=O)c2cccc(C(=O)O)c2)c(=O)n(-c2ccccc2)n1C,.,0,-7,.,4.9*,.,-4
CCc1ccc(N2CC(C)Cn3c2nc2c3c(=O)[nH]c(=O)n2C)cc1 (centres undefined),.,-1,6,.,-1,.,.
CCC(CC)c1nnc(NC(=O)C2CSC3(C)CCC(=O)N23)s1 (centres undefined),.,0,5,.,2,.,.
CC(=O)c1ccc(N(CC(=O)NC2CCCCC2)C(=O)c2csnn2)cc1,.,0,10,.,6.6*,.,0
CCc1nc2c(OCc3cccc(Cl)c3)cccn2c1N(C)C(=O)c1ccco1,.,1,-5,.,.,.,.
SMILES,FLuc act counter,hiPSC survival,C8 TRAIL sens,PPC-1+TRAIL kill,MIN6 prolif-1,FLuc inh counter,MIN6 prolif-2
C=CCSc1nc2c(c(=O)[nH]c(=O)n2C)n1C/C=C(/C)Cl,1.1,4,-7,16,6.7*,-11,2
CC(=O)N=c1sc2ccccc2n1C,1,-2,1,17,-1,-4,.
Cc1ccc(S(=O)(=O)N2CCN(C(=O)c3nn(C(C)C)c(=O)c4ccccc34)CC2)cc1C,1,1,10,2,5.4*,2,-5
Cc1cc(=O)oc2cc(OCC(=O)N3CC(=O)Nc4ccccc43)c(Cl)cc12,.,0,-6,.,5,.,.
O=C(c1ccsc1)N1CCCC(Nc2cccc(F)c2)C1 (centres undefined),.,0,-17,.,12*,.,-2
COc1ccccc1NC(=O)C(C)OC(=O)C1CCN(S(=O)(=O)c2ccc(C)c(C)c2)CC1 (centres undefined),.,0,7,.,16*,.,-5
COc1ccc(N(C(=O)c2cnccn2)C(C(=O)NC2CCCCC2)c2ccc(Cl)cc2)cc1 (centres undefined),.,-1,0,.,2,.,.
CCOC(=O)c1c(N)sc2c1CCC(C)C2 (centres undefined),1,-2,-3,28,-3,0,.
COc1ccc(C(C(=O)NCc2ccccc2)N(C(=O)c2snc(C(N)=O)c2N)c2ccccc2OC)cc1OC (centres undefined),.,0,-6,.,22*,.,-2
CCC(C)N(C(=O)CSc1ncnc2sccc12)C1CCS(=O)(=O)C1 (centres undefined),.,-2,0,.,14*,.,4
CC1=C(C#N)C(=O)NC1(C)O (centres undefined),.,5,-8,.,.,.,.
CCc1nc2sc(C#N)c(N)c2c2c1CCCC2,.,4,10,.,6.3*,.,3
CCc1ccc([C@@H]2CC=C(C(=O)O)[C@H](c3ccc(C(C)(C)C)cc3)N2S(=O)(=O)c2ccc(C)cc2)cc1,.,-3,-4,.,-5,.,.
C#CCOC(=O)c1ccc(-n2cncn2)nc1,1,-1,1,16,5.9*,-4,-1
N#Cc1ccc(COC(=O)c2cnc(Cl)c(Cl)c2)cc1,.,0,1,.,-2,.,.
CCOC(=O)/C(C#N)=C1/C=C(C)c2ccccc2N1,1.1,2,7,2,7.1*,-7,-1
CCc1nnc(NC(=O)c2nc(Cl)ccc2Cl)s1,.,0,4,.,3,.,.
c1ccc(-c2ccc3cnccc3n2)cc1,.,10,-11,.,.,.,.
COc1ccccc1CCN1CCCC(CN(C)Cc2ccc(OCCO)cc2)C1 (centres undefined),.,-1,-9,.,5.8*,.,-6
CCN(C(=O)c1cc2c(=O)n3ccccc3nc2s1)C1CCCCC1,.,0,-5,.,6.9*,.,-4
CCOC(=O)c1cnc2ccc(C(=O)OC)cc2c1NCCc1ccc(OC)c(OC)c1,1.1,-1,12,17,0.0*,-7,3
CC1C(=O)N(Cc2cn(Cc3ccco3)nn2)CCS(=O)(=O)N1Cc1ccc(-c2ccncc2)cc1 (centres undefined),.,-1,-5,.,.,.,.
CCN1CCN(c2oc(/C=C/c3ccccc3)nc2C#N)CC1,.,0,-12,19,0,.,.
CC(C)(C)NC(=O)NC(=O)Cn1ccsc1=N,1,0,-4,25,0,-2,.
CCN(CC)Cc1nc2nc(Cl)c(Cl)nc2[nH]1,.,-3,-2,.,.,.,.
